For data set [1], the target named is T1, Metabotropic glutamate receptor 5 (Homo sapiens, UniProt P41594). Nature of the data set: Inhibitory concentration against human recombinant metabotropic glutamate receptor 5 (mGlu5) in Ltk cells determined using fluorescence detection method. It is filed as cell-based. An outline of the steps:
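Automated functional Ca2+ flux assay in Ltk cells stably expressing human recombinant mGlu5. Changes in cytosolic Ca2+ were read by fluorescence with the Ca2+-sensitive dye fura-2. IC50 values are means of two to three experiments.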

Data set [2] in a line: Modest half life was determined. It is filed as ADME. Particulars: rat.
A short description of data set [3]: High plasma clearance was determined. It is filed as ADME, organism-based. Particulars: rat, read-out: Clp.
Data set [4] in a line: Low oral bioavailability was determined. It is filed as ADME, organism-based. Particulars: rat, in vivo.
Data set [5] can be described thus: High plasma clearance in rat was determined. It is filed as ADME, organism-based. The conditions noted are these: read-out: Clp.
Data set [6] can be described thus: Modest half life in rat was determined. It is filed as ADME. Particulars: in vivo.
The target in data set [7] is T1, Metabotropic glutamate receptor 5. Nature of the data set: Inhibitory concentration against human recombinant metabotropic glutamate receptor 5 (mGlu5) in Ltk cells determined using fluorescence detection method; NA=Not Active. It is filed as cell-based. An outline of the steps: (§1)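 Automated functional Ca2+ flux assay in Ltk cells stably expressing human recombinant mGlu5. Changes in cytosolic Ca2+ were read by fluorescence with the Ca2+-sensitive dye fura-2. IC50 values are means of two to three experiments. Compounds were called not active when IC50 > 10 μM.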

Data set [8] has the same target. Nature of the data set: Inhibitory concentration against human recombinant metabotropic glutamate receptor 5 (mGlu5) in Ltk cells determined using fluorescence detection method; IA=Inactive. It is filed as cell-based. An outline of the steps: as §1
The nature of data set [9]: Modest half life in rat was determined; LOQ = limit of quantitation. It is filed as ADME. Particulars: in vivo.
Data set [10] can be described thus: Oral bioavailability in rat; LOQ = limit of quantitation. It is filed as ADME, organism-based. The conditions noted are these: in vivo.

pIC50: −log10 of the molar value. Where only a bound is given, the exact number is not on record here.

T1 sequence (P41594 whole entry): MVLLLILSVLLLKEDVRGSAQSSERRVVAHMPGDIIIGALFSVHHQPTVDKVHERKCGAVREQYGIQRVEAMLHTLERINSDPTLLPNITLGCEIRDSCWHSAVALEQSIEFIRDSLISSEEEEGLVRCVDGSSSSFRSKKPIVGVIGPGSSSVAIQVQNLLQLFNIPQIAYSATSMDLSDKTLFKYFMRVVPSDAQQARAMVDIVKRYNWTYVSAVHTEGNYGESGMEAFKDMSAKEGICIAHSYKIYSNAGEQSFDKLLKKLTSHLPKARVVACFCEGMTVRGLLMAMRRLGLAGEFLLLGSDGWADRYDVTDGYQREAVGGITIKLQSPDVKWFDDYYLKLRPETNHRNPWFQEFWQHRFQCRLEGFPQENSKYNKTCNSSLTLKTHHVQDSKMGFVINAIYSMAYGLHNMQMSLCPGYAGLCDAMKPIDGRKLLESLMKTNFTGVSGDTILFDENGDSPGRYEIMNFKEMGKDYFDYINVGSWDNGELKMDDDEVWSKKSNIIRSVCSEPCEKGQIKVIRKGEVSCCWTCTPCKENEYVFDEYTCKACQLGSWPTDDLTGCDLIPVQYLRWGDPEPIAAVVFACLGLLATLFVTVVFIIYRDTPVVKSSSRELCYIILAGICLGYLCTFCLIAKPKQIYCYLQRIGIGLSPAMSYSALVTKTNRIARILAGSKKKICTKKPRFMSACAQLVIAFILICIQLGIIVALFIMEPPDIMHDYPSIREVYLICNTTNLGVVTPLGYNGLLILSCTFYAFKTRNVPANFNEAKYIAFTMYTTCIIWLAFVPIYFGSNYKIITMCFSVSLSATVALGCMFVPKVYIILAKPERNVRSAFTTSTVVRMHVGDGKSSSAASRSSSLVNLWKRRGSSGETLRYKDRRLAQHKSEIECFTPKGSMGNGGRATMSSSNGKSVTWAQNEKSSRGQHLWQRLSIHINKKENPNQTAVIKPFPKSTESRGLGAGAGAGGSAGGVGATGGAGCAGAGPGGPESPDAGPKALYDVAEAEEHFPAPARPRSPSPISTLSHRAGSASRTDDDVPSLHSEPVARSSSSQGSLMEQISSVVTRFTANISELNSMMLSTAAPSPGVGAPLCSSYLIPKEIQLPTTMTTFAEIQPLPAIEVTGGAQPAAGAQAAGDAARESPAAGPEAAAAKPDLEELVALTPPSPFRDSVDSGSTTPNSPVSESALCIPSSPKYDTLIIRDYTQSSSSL

As for `Cc1cccc(NC(=O)c2nc(C)ccc2N)n1`, the negative logarithm of the IC50 (pIC50) in data set [1] is 7.66.

With `CN(C)c1cnc(C(=O)Nc2ccccn2)c(N)n1`, in [1], the negative logarithm of the IC50 (pIC50) is 5.29.

For the compound `O=C(Nc1ccccn1)c1cncc(Cl)n1`, in [1], the pIC50 is 6.60.

Turning to `Cc1ccc(O)c(C(=O)Nc2cccc(C)n2)c1`, the pIC50 in data set [1] was 6.98.

`Cc1cnc(N)c(C(=O)Nc2ccccn2)n1`: the half-life in [2] was 4.4 h. The pIC50 in data set [1] was 7.55. For the same compound, in [3], the clearance worked out at 56 mL/min/kg. The same compound yielded a bioavailability in data set [4] of 20%.

For `CC(C)Nc1nc(N)c(C(=O)Nc2ccccn2)nc1Cl`, the pIC50 in data set [1] was 7.64.

For the compound `Nc1nccnc1C(=O)Nc1ccccn1`, the pIC50 in data set [1] is 5.45.

With `Cc1cccc(NC(=O)c2nc(C)ccc2Nc2cccnc2)n1`, the clearance in data set [5] worked out at 176 mL/min/kg. In addition, the pIC50 in [1] is 7.96. This compound had a half-life in data set [6] of 1.25 h.

With `Cc1cccc(NC(=O)c2nc(Cl)cnc2N)n1`, the pIC50 in [1] is 8.30.

As to `CN(C)c1nc(N)c(C(=O)Nc2ccccn2)nc1Cl`, in [1], the pIC50 was 6.87.

`Cc1cncc(C(=O)Nc2ccccn2)n1`: the pIC50 in data set [1] is 6.78.

As for `CN(C)c1ncc(Br)nc1C(=O)Nc1ccccn1`, the IC50 entry in [7] is reported as “Not Active”.

As for `Nc1ncc(Cl)nc1C(=O)Nc1ccccn1`, in data set [1], the negative logarithm of the IC50 (pIC50) is 7.96.

Take `Nc1nc(N2CCCCC2)c(Cl)nc1C(=O)Nc1ccccn1`: in data set [1], the pIC50 was 6.99.

Consider `O=C(Nc1ccccn1)c1cncc(Br)c1`, for which the IC50 entry in data set [8] is “Not Active”.

Regarding `Cc1cccc(NC(=O)c2nc(C)ccc2O)n1`, in [5], the clearance is greater than 100 mL/min/kg. For the same compound, the T1/2 result in data set [9] is on record as “Limit of quantification”. Further, in data set [1], the negative logarithm of the IC50 (pIC50) is 8.15. Besides, in data set [10], the F entry was “Limit of quantification”.

With `Nc1nc(N)c(C(=O)Nc2ccccn2)nc1Cl`, in data set [1], the pIC50 was 5.42.

For `Cc1cccc(NC(=O)c2cccc(C)n2)n1`, the pIC50 in data set [1] is 7.49.

As for `O=C(Nc1ccccn1)c1cccc(Br)c1`, the IC50 entry in [8] is “Not Active”.

Consider `Cc1cccc(N(C)C(=O)c2nc(C)cnc2N)n1`, for which the IC50 result in data set [8] was “Not Active”.

Consider `O=C(Nc1ccccn1)c1cnccn1`, for which the IC50 entry in data set [7] is reported as “Not Active”.

For `CNc1ncc(Cl)nc1C(=O)Nc1ccccn1`, in [1], the pIC50 is 6.84.

In the case of `Nc1ncc(Br)nc1C(=O)Nc1ccccn1`, the pIC50 in data set [1] was 7.92.

Take `Cc1cccc(NC(=O)c2nc(C)cnc2N)n1`: the pIC50 in [1] was 8.10.

As for `Cc1cccc(NC(=O)c2cccc(Br)n2)n1`, in data set [1], the pIC50 is 7.68.

As to `CN(C)c1ncc(C(=O)Nc2ccccn2)nc1Cl`, the pIC50 in data set [1] was 6.80.

For the origin of these results see ChEMBL document CHEMBL1144333, “Dipyridyl amides: potent metabotropic glutamate subtype 5 (mGlu5) receptor antagonists” (Bioorg Med Chem Lett, 2005).
